These results are taken from ChEMBL document CHEMBL1129543, “Synthesis and evaluation of N-(phenylacetyl)trifluoromethanesulfonamides as anticonvulsant agents” (J Med Chem, 1996).

Some results are limits rather than exact numbers.

The ED50 is the dose at which the effect has come halfway, by size or by number of responders. For orientation: LD50 means the dose at which mortality reaches 50%. Usually TD50 stands for the dose at which the toxic effect under study appears in half of the subjects. Lower therefore signals greater toxicity.

Test [1] has as its system Mus musculus. The experiment in a line: Inhibition of seizures induced in mice by a convulsant dose of bicuculline through ip administration. It is filed as functional. An outline of the steps:
(§1)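 Phase V differentiation in mice: test drug given ip at time of peak therapeutic effect, then the CD₉₇ of each convulsant (picrotoxin, bicuculline, strychnine) given ip as a 0.5% solution; observation 30 min for bicuculline and strychnine, 45 min for picrotoxin. Drug in 30% PEG 400, 0.01 mL/g. ED₅₀ with 95% confidence intervals from ≥3 points in the 10-90% protection range, groups of 6-12 mice.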

Test [2] has as its system Mus musculus. Kind of test: Inhibition of picrotoxin-induced seizures in mice by ip administration. It is filed as functional. In outline: as §1
Test [3] concerns Mus musculus. The experiment in a line: Inhibition of seizures induced in mice by a convulsant dose of strychnine through ip administration. It is filed as functional. In outline: as §1
The subject of test [4] is Mus musculus. Kind of test: Median effective dose was evaluated by Maximal electroshock seizure test through intraperitoneal administration. It is filed as functional. The conditions noted are these: ip. In outline: (§2)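 Phase II in mice, ip dosing in 30% PEG 400. Groups of 6-12 mice per dose until at least three points fall in 10-90% protection. […] MES: 50 mA, 0.2 s corneal. scMet: pentylenetetrazol 85 mg/kg sc.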

Test [5] deals with Mus musculus. The experiment in a line: Median effective dose was evaluated by subcutaneous pentylenetetrazole seizure test through intraperitoneal administration. The class given is functional. In outline: as §2
Test [6] relates to Mus musculus. The experiment in a line: Median Effective dose was evaluated by Maximal electroshock seizure (MES) test in mice by oral administration. The class given is functional.
Test [7] has as its system Mus musculus. Kind of test: Median Effective dose was evaluated by Subcutaneous pentylenetetrazole seizure test in mice by oral administration. It is filed as functional.
For test [8], the species on record is Mus musculus. Kind of test: Median hypnotic dose was evaluated by loss of righting reflex. It is filed as functional.
The test system of test [9] is Mus musculus. The experiment in a line: Median lethal dose was evaluated by mortality after 24 hr through ip injection administration. The class given is functional. An outline of the steps:
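Mice were dosed ip in 30% PEG 400. Mortality was scored 24 h after injection in groups of eight. The 24-h LD₅₀ was derived as for the ED₅₀/TD₅₀, with 95% confidence intervals.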

Test [10] has as its system Mus musculus. The experiment in a line: Median toxic dose was evaluated by […] through intraperitoneal administration. The class given is functional. On the technique in general: Protection in the maximal electroshock model is a classic sign of anticonvulsant action.
Test [11] is filed under the species Mus musculus. The experiment in a line: Time to peak activity was evaluated by Maximal electroshock seizure test in hours. The class given is functional.
Test [12] deals with Mus musculus. Kind of test: Time to peak effect in mice was evaluated by Maximal electroshock seizure (MES) test in hours by oral administration. The class given is functional. In outline:
(§3)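 Oral dosing in 30% PEG 400: phase IV in mice (0.01 mL/g), phase VI in Sprague-Dawley rats (0.004 mL/g). ED50/TD50 found as in phase II, at the stated time of peak effect. MES current 50 mA in mice, 150 mA in rats. PTZ sc 85 mg/kg in mice, 70 mg/kg in rats. Toxicity by rotorod in mice; positional sense, gait and stance in rats. PI = TD50/ED50.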

Test [13] has as its system Mus musculus. The experiment in a line: Time to peak effect in mice was evaluated by Neurologic toxicity (rotarod test) in hours by oral administration. It is filed as functional. In outline:
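Oral dosing in mice in 30% PEG 400 (0.01 mL/g). Neurologic deficit was scored by the rotorod ataxia test, and the time of peak effect was given in hours.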
For orientation: Falling from the rotarod earlier than controls is read as motor impairment.

For test [14], the system named is Mus musculus. The experiment in a line: Time to peak effect in mice was evaluated by Subcutaneous pentylenetetrazole seizure test in hours by oral administration. The class given is functional. In outline: as §3
The species named for test [15] is Mus musculus. The experiment in a line: Time to peak toxicity was evaluated by Maximal electroshock seizure test in hours. The class given is functional.
Test [16] deals with Rattus norvegicus. Kind of test: Median Effective dose was evaluated by Maximal electroshock seizure (MES) test in Rats by oral administration. The class given is functional.
Test [17] has as its system Rattus norvegicus. The experiment in a line: (§4) Median Effective dose was evaluated by Subcutaneous pentylenetetrazole seizure test in Rats by oral administration. The class given is functional.
The test system of test [18] is Rattus norvegicus. The experiment in a line: […] was evaluated by Neurologic toxicity (rotarod test) in Rats by oral administration. It is filed as functional.
For test [19], the system named is Rattus norvegicus. Kind of test: (§5) Time to peak effect in Rats was evaluated by Maximal electroshock seizure (MES) test in hours by oral administration. The class given is functional. An outline of the steps: as §3
Test [20] relates to Rattus norvegicus. Kind of test: (§6) Time to peak effect in Rats was evaluated by Subcutaneous pentylenetetrazole seizure test in hours by oral administration. The class given is functional. In outline: as §3
Test [21] has as its system Rattus norvegicus. Kind of test: (§7) Time to peak effect in Rats was evaluated by Neurologic toxicity (rotarod test) in hours by oral administration. It is filed as functional.
Test [22] relates to Mus musculus. Kind of test: Inhibition of picrotoxin-induced seizures in mice by ip administration at 250-1000 mg/kg (h= maximum 62.5% protection). It is filed as functional, organism-based. An outline of the steps: as §1
The test system of test [23] is Mus musculus. Kind of test: Median Effective dose was evaluated by Maximal electroshock seizure (MES) test in mice by oral administration up to 2000 mg/kg; f=no protection. Further details: dose 2000 mg/kg. The class given is functional, organism-based.
For test [24], the system named is Mus musculus. The experiment in a line: […] was evaluated by Neurologic toxicity (rotarod test) in mice by oral administration. The class given is functional. In outline: as §3
The test system of test [25] is Mus musculus. The test is described as §6. The class given is functional. In outline:
(§8)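 Oral dosing in Sprague-Dawley rats (30% PEG 400, 0.004 mL/g). Time to peak effect, in hours, was read in the MES test (150 mA, 60 Hz, corneal, 0.2 s; loss of tonic hind-leg extension) and in the scMet test (pentylenetetrazol 70 mg/kg sc; no clonus ≥5 s within 30 min).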

Test [26] concerns Mus musculus. The experiment in a line: Median Effective dose was evaluated by Maximal electroshock seizure (MES) test in Rats by oral administration up to 1200 mg/kg; g= no protection. The class given is functional, organism-based. Also on record: dose 1200 mg/kg.
For test [27], the system named is Mus musculus. Described as §4. The class given is functional.
For test [28], the system named is Mus musculus. The test is described as §5. The class given is functional. An outline of the steps: as §8
Test [29] relates to Mus musculus. Described as §7. It is filed as functional.

Consider `CCC1(c2ccccc2)C(=O)NC(=O)NC1=O` [PHENOBARBITAL], for which the ED50 in the test on Mus musculus [1] worked out at 38 mg/kg; with Mus musculus [2] it was 95 mg/kg; in the test on Mus musculus [3] it was 28 mg/kg; in the test with Mus musculus [4], 22 mg/kg; in the test on Mus musculus [5], 13 mg/kg; in the test on Mus musculus [6] it was 20 mg/kg. For the same compound, the ED50 amounted to 13 mg/kg in the test on Mus musculus [7], 9.1 mg/kg in the test with Rattus norvegicus [16] and 12 mg/kg in the test on Rattus norvegicus [17]. In the test filed under Mus musculus [8], this compound returned an HD50 of 135 mg/kg. This compound also yielded an LD50 in the test on Mus musculus [9] of 265 mg/kg. In addition, the results for the TD50 in the test on Mus musculus [10] and in the test on Rattus norvegicus [18] were 69 mg/kg and 61 mg/kg, respectively. Moreover, the TPE in the test filed under Mus musculus [11] came out at 1; in the test with Mus musculus [12], 2 h; in the test with Mus musculus [13], 2 h; in the test on Mus musculus [14], 2 h; in the test filed under Mus musculus [15], 0.5; in the test on Rattus norvegicus [19] it was 5 h. Further, the TPE came to 5 h in the test on Rattus norvegicus [20] and 0.5 h with Rattus norvegicus [21].
In the case of `CCC1(C)CC(=O)NC1=O` (stereo unspecified) [ETHOSUXIMIDE], the ED50 with Mus musculus [1] was 459 mg/kg; with Mus musculus [22], “Max protection”; in the test on Mus musculus [4] it was more than 1000 mg/kg; in the test on Mus musculus [5], 130 mg/kg; with Mus musculus [23], “No protection”; in the test with Mus musculus [7] it was 193 mg/kg. Further, the figures for the ED50 result in the test on Mus musculus [26] and with Mus musculus [27] were “No protection” and 54 mg/kg, respectively. Further, the HD50 in the test filed under Mus musculus [8] amounted to 850 mg/kg. The same compound displayed an LD50 in the test on Mus musculus [9] of 1810 mg/kg. Moreover, the figures for the TD50 in the test with Mus musculus [24] and in the test on Mus musculus [10] were 879 mg/kg and 441 mg/kg, respectively. The TPE in the test filed under Mus musculus [11] was determined as 0.5; in the test with Mus musculus [12], 0.5 h; in the test with Mus musculus [13] it was 1 h; in the test on Mus musculus [14], 0.5 h; in the test listed under Mus musculus [15] it was 0.5; with Mus musculus [25], 2 h. For the same compound, the TPE in the test with Mus musculus [28] and with Mus musculus [29] was 2 h each time.
